Results of several laboratories.
Lines come from different studies, so protocols differ. Converted amounts (≈) assume the structure as drawn.

With `O=C(Nc1cc(F)c(F)c(F)c1)c1ccc(F)c(S(=O)(=O)NCc2cccc(B(O)O)c2)c1` the EC50 was 920 nM (Hepatitis B virus; viral replication, inhibitor, qPCR; HePAD38; 6 days).
The GI50 of `COc1ccc(-c2ccc(-c3ccc(C(=N)N)nc3)s2)cc1Cl` is reported as 1810 nM (SF-268; cell growth or viability, SRB).
`Cc1ccc(C)n1-c1ccc(-c2nnc(-c3ccc(Br)cc3)[nH]2)cc1` gave an MIC of 4 µg/mL (≈ 10.2 µM) (Saccharomyces cerevisiae; microbial growth, broth dilution; ATCC9763).
For `O=C1O[C@H]([C@@H](O)CO)C(O)=C1O`, the inhibition was 49.9% (ABTS scavenging; 60 µg/mL).
`COc1c(C)cnc(COc2ccc(NC(=O)Nc3cccc(C(F)(F)F)c3)cc2)c1C` has an IC50 of greater than 100000 nM (L02; cell growth or viability, MTT; 72 h).
The inhibition of `Cc1ccc(N(O)N=Nc2ccc(S(=O)(=O)Nc3cc(C)on3)cc2)cc1` is reported as 17.2% (ABTS scavenging; 20 µg/mL).
For `Nc1ccc(-c2nc(-c3ccc(Oc4ccccc4)cc3)no2)cc1`, the MIC was greater than 50 µg/mL (Clostridioides difficile; microbial growth, broth dilution; 48 h).
For `O=C(N[C@H](CO)[C@H](O)c1ccc([N+](=O)[O-])cc1)C(Cl)Cl`, the MIC90 was 3.9 µg/mL (≈ 12.1 µM) (Aliivibrio fischeri; microbial growth).
For `CCN(CC)CCNC(=O)c1c(C)[nH]c(/C=C2\C(=O)Nc3ccc(F)cc32)c1C`, the GI50 was 1420 nM (BaF3; cell growth or viability, ATP luminescence; 72 h).
`Cl.NCCc1cccc(Oc2ccc(-c3noc(-c4ccc(O)cc4)n3)cc2)c1` has an MIC of 4 µg/mL (Clostridioides difficile; microbial growth, broth dilution; 48 h).
`Cc1cccc(N(O)N=Nc2ccc(S(=O)(=O)Nc3cc(C)on3)cc2)c1` has an inhibition of 90.2% (ABTS scavenging; 300 µg/mL).
`COc1ccnc(COc2ccc(NC(=O)Nc3ccc(F)cc3)cc2)c1OC` has an IC50 of greater than 100000 nM (L02; cell growth or viability, MTT; 72 h).
With `O=C(O)CCc1cccc(Oc2ccc(-c3noc(-c4ccc(O)cc4)n3)cc2)c1` the MIC was 8 µg/mL (≈ 19.9 µM) (Clostridioides difficile; microbial growth, broth dilution; 48 h).
